Active and inactive are the calls of the source. The rule behind the calls is not given here.
Legend:
[1] = AUC (0 to infinity) in BALB/c mouse at 5 mg/kg, po measured for 0.83 to 24 hrs by LC-MS/MS analysis; type: ADME, organism-based; set-up: time upper 24 hrs, dose 5 mg/kg, time lower 0.83 hrs, route po; settings: in vivo
[2] = Induction of osteogenesis in BALB/c mouse MSC cells assessed as increase in mineral nodule formation at 0.001 nM treated for 21 days with compound refreshment for every 48 hrs by Alizarin red S staining based analysis relative to control; type: functional; settings: time 21 day
In short: (§1)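 Bone marrow cells were flushed from the long bones of 6–8-week-old BALB/c mice and seeded at 2 × 10⁶ per well. Medium: 10% FBS, 100 nM dexamethasone, 50 μg mL⁻¹ ascorbic acid and 10 mM β-glycerophosphate. Compound and medium were renewed every 48 h for 21 days. Cells were fixed in 4% paraformaldehyde and stained with Alizarin red (pH 4.2). Stain was eluted with 10% cetylpyridinium chloride for 1 h and read at 595 nm versus control.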

Mus musculus [3] = test: Induction of osteogenesis in BALB/c mouse model of drill hole defect at femur mid-diaphysis assessed as increase in trabecular number at 5 mg/kg, po for 12 days by micro-CT analysis; type: functional, organism-based; settings: time 12.0 day
In short: (§2)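 Female BALB/c mice, 8–9 weeks, given a drill-hole defect at femur mid-diaphysis under intraperitoneal ketamine (45 mg kg⁻¹)/xylazine (5 mg kg⁻¹); ten per group. Oral dosing at 1, 5 or 10 mg kg⁻¹ began the day after injury for 12 days; PTH 20 μg kg⁻¹ per day as reference. Defect region scanned by μCT for BV/TV, Tb.Th and Tb.N.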

Calvarial osteoblast [4] = test: Induction of cell proliferation of BALB/c mouse calvarial osteoblast cells at 10 nM incubated for 48 hrs by MTT assay relative to control
Calvarial osteoblast [5] = test: Induction of osteogenesis in BALB/c mouse calvarial osteoblast cells assessed as increase in phosphorylated SMAD1 level at 1 to 100 pM incubated for 48 hrs by Western blot analysis; type: functional, cell-based; settings: Calvaria, dose 1-100 pM
In short: (§3)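 Calvarial osteoblasts seeded at 10⁶ per well, treated after 24 h at 1 pM and 100 pM for 48 h. Lysed with protease and phosphatase inhibitors, protein by BCA; 30 μg resolved by SDS-PAGE, PVDF transfer, 5% BSA block. Primary antibodies to BMP2, SMAD1, phospho-SMAD1, RUNX2, type I col (1:1000) overnight at 4 °C; β-actin loading control; HRP chemiluminescence and densitometry.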

[6] = Clearance in BALB/c mouse at 5 mg/kg, po measured for 0.83 to 24 hrs by LC-MS/MS analysis; type: ADME, organism-based; settings: in vivo, time 0.83-24 hrs
Mus musculus [7] = test: Induction of osteogenesis in BALB/c mouse model of drill hole defect at femur mid-diaphysis assessed as increase in bone volume/tissue volume fraction at 5 to 10 mg/kg, po for 12 days by micro-CT analysis; type: functional, organism-based; settings: dose 5-10 mg/kg, time 12.0 day; in short: as §2
[8] = MRT in BALB/c mouse at 5 mg/kg, po measured for 0.83 to 24 hrs by LC-MS/MS analysis; type: ADME, organism-based; settings: in vivo, time 0.83-24 hrs
Calvarial osteoblast [9] = test: Induction of osteogenesis in BALB/c mouse calvarial osteoblast cells assessed as increase in type-1 col mRNA level at 1 to 100 pM by qPCR analysis; type: functional, cell-based; settings: Calvaria, dose 1-100 pM
In short: (§4)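 BALB/c calvarial osteoblasts treated at 1 pM and 100 pM; RNA isolated, cDNA synthesized and RUNX2 and type 1 col transcripts measured by PCR.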

Calvarial osteoblast [10] = test: Induction of cell proliferation of BALB/c mouse calvarial osteoblast cells at 0.1 nM incubated for 48 hrs by MTT assay relative to control; type: functional, Calvaria
In short: (§5)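 Primary calvarial osteoblasts from 1–2-day-old neonatal BALB/c pups, released by dispase/collagenase digestion and grown in α-MEM with 10% FBS. Seeded at 2 × 10³ cells per well, treated after 24 h for 48 h in α-MEM with 5% FBS, 10 mM β-glycerophosphate and 50 μg mL⁻¹ ascorbic acid. MTT added for 4 h at 37 °C, formazan dissolved in DMSO, absorbance read at 570 nm versus untreated cells.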

Calvarial osteoblast [11] = test: Cytotoxicity in BALB/c mouse calvarial osteoblast cells at 0.001 to 1000 nM incubated for 48 hrs by MTT assay; type: toxicity, cell-based, Calvaria; settings: 1 µM, dose 0.001-1000 nM
In short: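 Primary calvarial osteoblasts from 1–2 day old BALB/c pups (collagenase/dispase digests, α-MEM with 10% FBS) seeded at 2 × 10³ per well. MTT added for 4 h at 37 °C, formazan dissolved in DMSO, absorbance read at 570 nm.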

Calvarial osteoblast [12] = test: Induction of cell proliferation of BALB/c mouse calvarial osteoblast cells at 0.001 nM incubated for 48 hrs by MTT assay relative to control; type: functional, Calvaria; in short: as §5
Calvarial osteoblast [13] = test: Induction of osteogenesis in BALB/c mouse calvarial osteoblast cells assessed as increase in type-1 col level at 1 to 100 pM incubated for 48 hrs by Western blot analysis; type: functional, cell-based; settings: Calvaria, dose 1-100 pM; in short: as §3
Mus musculus [14] = test: Induction of osteogenesis in BALB/c mouse model of drill hole defect at femur mid-diaphysis assessed as increase in trabecular thickness at 5 to 10 mg/kg, po for 12 days by micro-CT analysis; type: functional, organism-based; settings: dose 5-10 mg/kg, time 12.0 day; in short: as §2
Mus musculus [15] = test: Induction of osteogenesis in BALB/c mouse model of drill hole defect at femur mid-diaphysis assessed as increase in calcein binding at fracture site at 5 mg/kg, po for 12 days by confocal microscopy; type: functional, organism-based; settings: time 12.0 day
In short: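 Femur drill-hole model in female BALB/c mice, oral dosing 1–10 mg kg⁻¹ for 12 days from the day after injury. Calcein 20 mg kg⁻¹ in saline given i.p. 24 h before autopsy; undecalcified drill-hole region embedded in acrylic, 50 μm sections cut, and calcein intensity at the fracture site quantified.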

[16] = Induction of osteogenesis in BALB/c mouse MSC cells assessed as increase in mineral nodule formation at 0.1 nM treated for 21 days with compound refreshment for every 48 hrs by Alizarin red S staining based analysis relative to control; type: functional; settings: time 21 day; in short: as §1
Mus musculus [17] = test: Induction of osteogenesis in BALB/c mouse model of drill hole defect at femur mid-diaphysis assessed as increase in callus formation at 1 to 10 mg/kg, po for 12 days by micro-CT analysis; type: functional, organism-based; settings: dose 1-10 mg/kg, time 12.0 day; in short: as §2
[18] = Volume of distribution in BALB/c mouse at 5 mg/kg, po measured for 0.83 to 24 hrs by LC-MS/MS analysis; type: ADME, organism-based; settings: in vivo, time 0.83-24 hrs
Calvarial osteoblast [19] = test: Induction of osteogenesis in BALB/c mouse calvarial osteoblast cells assessed as increase in SMAD1 level at 1 to 100 pM incubated for 48 hrs by Western blot analysis; type: functional, cell-based; settings: Calvaria, dose 1-100 pM; in short: as §3
Mus musculus [20] = test: Induction of osteogenesis in BALB/c mouse model of drill hole defect at femur mid-diaphysis assessed as increase in BMP2 mRNA level at 5 to 10 mg/kg, po for 12 days by qPCR analysis; type: functional, organism-based; settings: dose 5-10 mg/kg, time 12.0 day
[21] = Stability in SIF assessed as compound remaining measured upto 6 hrs by RP-UHPLC analysis; type: ADME; settings: simulated intestinal fluid (SIF), read-out: Stability
Mus musculus [22] = test: Induction of osteogenesis in BALB/c mouse model of drill hole defect at femur mid-diaphysis assessed as increase in RUNX2 mRNA level at 5 to 10 mg/kg, po for 12 days by qPCR analysis; type: functional, organism-based; settings: dose 5-10 mg/kg, time 12.0 day
Calvarial osteoblast [23] = test: Induction of osteogenesis in BALB/c mouse calvarial osteoblast cells assessed as increase in RUNX2 level at 1 to 100 pM incubated for 48 hrs by Western blot analysis; type: functional, cell-based; settings: Calvaria, dose 1-100 pM; in short: as §3
[24] = Stability in SGF assessed as compound remaining measured upto 6 hrs by RP-UHPLC analysis; type: ADME; settings: simulated gastric fluid (SGF), read-out: Stability
Calvarial osteoblast [25] = test: Induction of osteogenesis in BALB/c mouse calvarial osteoblast cells assessed as increase in RUNX mRNA level at 1 to 100 pM by qPCR analysis; type: functional, cell-based; settings: Calvaria, dose 1-100 pM; in short: as §4
[26] = Cmax in BALB/c mouse at 5 mg/kg, po measured for 0.83 to 24 hrs by LC-MS/MS analysis; type: ADME, organism-based; set-up: time 0.83-24 hrs, dose 5 mg/kg, route po; settings: in vivo
Mus musculus [27] = test: Induction of osteogenesis in BALB/c mouse model of drill hole defect at femur mid-diaphysis assessed as increase in type-1 col mRNA level at 5 to 10 mg/kg, po for 12 days by qPCR analysis; type: functional, organism-based; settings: dose 5-10 mg/kg, time 12.0 day
Calvarial osteoblast [28] = test: Induction of osteogenesis in BALB/c mouse calvarial osteoblast cells using PNPP as substrate assessed as increase in ALP activity at 0.001 to 1000 nM measured after 48 hrs by spectrophotometry; type: functional, cell-based; settings: Calvaria, dose 0.001-1000 nM
In short: (§6)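 Neonatal BALB/c calvarial osteoblasts, 2 × 10³ cells per well, adhered 24 h, then exposed to compounds (1 pM to 1 μM range) in osteoblast differentiation medium for 48 h. Cells frozen overnight at −80 or −20 °C, thawed at 37 °C to expose ectoenzyme; p-nitrophenyl phosphate added and ALP activity read at 405 nm. Untreated cells as control.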

[29] = Tmax in BALB/c mouse at 5 mg/kg, po measured for 0.83 to 24 hrs by LC-MS/MS analysis; type: ADME, organism-based; settings: in vivo, time 0.83-24 hrs
Calvarial osteoblast [30] = test: Induction of osteogenesis in BALB/c mouse calvarial osteoblast cells assessed as increase in BMP2 level at 1 to 100 pM incubated for 48 hrs by Western blot analysis; type: functional, cell-based; settings: Calvaria, dose 1-100 pM; in short: as §3
Mus musculus [31] = test: Induction of osteogenesis in BALB/c mouse model of drill hole defect at femur mid-diaphysis assessed as increase in extracellular matrix deposition at 1 to 10 mg/kg, po for 12 days by H and E staining based analysis; type: functional, organism-based; settings: dose 1-10 mg/kg, time 12.0 day
In short: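 Drill-hole femur defect, female BALB/c mice, oral dosing 1–10 mg kg⁻¹ for 12 days. Injury-site tissue fixed 48 h in 4% paraformaldehyde, 48 h in 70% isopropanol, decalcified, paraffin-embedded; 5 μm transverse sections stained with H&E and imaged by bright-field microscopy.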

[32] = Half life in BALB/c mouse at 5 mg/kg, po measured for 0.83 to 24 hrs by LC-MS/MS analysis; type: ADME, organism-based; settings: in vivo, time 0.83-24 hrs
[33] = Stability in SPF assessed as compound remaining measured upto 6 hrs by RP-UHPLC analysis; type: physicochemical; settings: read-out: Stability
Mus musculus [34] = test: Induction of osteogenesis in BALB/c mouse model of drill hole defect at femur mid-diaphysis assessed as increase in fracture healing at 1 to 10 mg/kg, po for 12 days by micro-CT analysis; type: functional, organism-based; settings: dose 1-10 mg/kg, time 12.0 day; in short: as §2
[35] = Stability in BALB/c mouse plasma assessed as compound remaining measured upto 6 hrs by RP-UHPLC analysis; type: ADME, cell-free; settings: read-out: Stability
Calvarial osteoblast [36] = test: Induction of osteogenesis in BALB/c mouse calvarial osteoblast cells using PNPP as substrate assessed as increase in ALP activity at 0.1 to 10 nM measured after 48 hrs by spectrophotometry; type: functional, cell-based; settings: Calvaria, dose 0.1-10 nM; in short: as §6

SMILES: CCCCCC(=O)Nc1nc(-c2ccc(Br)cc2)c(Br)c(-c2cc(OC)c(OC)cc2OC)n1
- AUC [1]: 6.18006 ng·h/mL
- Activity [2]: ~40%
- Activity (Mus musculus [3]): Active
- Activity (Calvarial osteoblast [4]): ~23%
- Activity (Calvarial osteoblast [5]): Active
- CL [6]: 1964 mL/min/kg
- Activity (Mus musculus [7]): Active
- MRT [8]: 18.1 h
- Activity (Calvarial osteoblast [9]): Active
- Activity (Calvarial osteoblast [10]): ~31%
- Activity (Calvarial osteoblast [11]): Non-Toxic
- Activity (Calvarial osteoblast [12]): ~32%
- Activity (Calvarial osteoblast [13]): Active
- Activity (Mus musculus [14]): Active
- Activity (Mus musculus [15]): Active
- Activity [16]: ~39%
- Activity (Mus musculus [17]): Active
- Vd [18]: 2113.99 L/kg
- Activity (Calvarial osteoblast [19]): Active
- Activity (Mus musculus [20]): Active
- remaining at 6 h [21]: > 50%
- Activity (Mus musculus [22]): Active
- Activity (Calvarial osteoblast [23]): Active
- remaining at 6 h [24]: > 50%
- Activity (Calvarial osteoblast [25]): Active
- Cmax [26]: 0.83 ng/mL
- Activity (Mus musculus [27]): Active
- Activity (Calvarial osteoblast [28]): Active
- Tmax [29]: 0.83 h
- Activity (Calvarial osteoblast [30]): Active
- Activity (Mus musculus [31]): Active
- half-life [32]: 12.4 h
- remaining at 6 h [33]: > 85%
- Activity (Mus musculus [34]): Active
- remaining at 6 h [35]: > 85%

SMILES: COc1cc(OC)c(-c2cc(-c3ccc(Br)cc3)nc(N)n2)cc1OC
- Activity (Calvarial osteoblast [36]): Active
- Activity (Calvarial osteoblast [10]): ~30%
- Activity (Calvarial osteoblast [11]): Non-Toxic
- Activity [16]: ~23%

SMILES: COc1cc(OC)c(-c2cc(-c3ccc(Cl)cc3)nc(N)n2)cc1OC
- Activity (Calvarial osteoblast [36]): Active
- Activity (Calvarial osteoblast [11]): Non-Toxic
